Data as given in ChEMBL document CHEMBL1132947, “Synthesis and biological evaluation of 2'-carbamate-linked and 2'-carbonate-linked prodrugs of paclitaxel: selective activation by the tumor-associated protease plasmin” (J Med Chem, 2000).
Converted amounts (≈) assume the structure as drawn.

Key:
Type in all cases: functional, cell-based
Conditions in all cases: Homo sapiens
A498 = test: Cytotoxicity against A498 Tumor cell line in SRB Cell viability test
Procedure, shortened: (§1)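 Human tumor cell lines exposed to (pro)drug for 5 days; growth measured by microculture sulforhodamine B assay. ID50 = concentration giving 50% growth inhibition versus untreated control cultures, reported in ng/mL. Experiments run in quadruplicate and results averaged.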

EVSA-T = test: Cytotoxicity against EVSA-T Tumor cell line in SRB Cell viability test; procedure, shortened: as §1
NCI-H226 = test: Cytotoxicity against H226 Tumor cell line in SRB Cell viability test; procedure, shortened: as §1
IGROV-1 = test: Cytotoxicity against IGROV Tumor cell line in SRB Cell viability test; procedure, shortened: as §1
M19-MEL = test: Cytotoxicity against M19 Tumor cell line in SRB Cell viability test; procedure, shortened: as §1
MCF7 = test: Cytotoxicity against MCF-7 Tumor cell line in SRB Cell viability test; procedure, shortened: as §1
WiDr = test: Cytotoxicity against WIDR Tumor cell line in SRB Cell viability test; procedure, shortened: as §1

CC(=O)O[C@H]1C(=O)[C@@]2(C)[C@H]([C@H](OC(=O)c3ccccc3)[C@]3(O)CC(OC(=O)[C@H](OC(=O)N(C)CCN(C)C(=O)[C@H](CCCCN)NC(=O)[C@H](CC(C)C)NC(=O)[C@H](N)C(C)C)C(NC(=O)c4ccccc4)c4ccccc4)C(C)=C1C3(C)C)[C@]1(OC(C)=O)CO[C@@H]1C[C@@H]2O.Cl.Cl (stereo not given in full)
IC50 (A498): 0.045 mg/L
IC50 (EVSA-T): 0.0052 mg/L
IC50 (NCI-H226): 0.025 mg/L
IC50 (IGROV-1): 0.026 mg/L
IC50 (M19-MEL): 0.024 mg/L
IC50 (MCF7): 0.0069 mg/L
IC50 (WiDr): 0.011 mg/L

CC(=O)O[C@H]1C(=O)[C@@]2(C)[C@H]([C@H](OC(=O)c3ccccc3)[C@]3(O)C[C@H](OC(=O)[C@H](O)[C@@H](NC(=O)c4ccccc4)c4ccccc4)C(C)=C1C3(C)C)[C@]1(OC(C)=O)CO[C@@H]1C[C@@H]2O [PACLITAXEL]
IC50 (A498): < 0.003 mg/L
IC50 (EVSA-T): < 0.003 mg/L
IC50 (NCI-H226): < 0.003 mg/L
IC50 (IGROV-1): 0.01 mg/L (≈ 11.7 nM)
IC50 (M19-MEL): < 0.003 mg/L
IC50 (MCF7): < 0.003 mg/L
IC50 (WiDr): < 0.003 mg/L

CC(=O)O[C@H]1C(=O)[C@@]2(C)[C@H]([C@H](OC(=O)c3ccccc3)[C@]3(O)CC(OC(=O)[C@H](OC(=O)NCCNC(=O)[C@H](CCCCN)NC(=O)[C@H](Cc4ccccc4)NC(=O)[C@@H](C)N)C(NC(=O)c4ccccc4)c4ccccc4)C(C)=C1C3(C)C)[C@]1(OC(C)=O)CO[C@@H]1C[C@@H]2O.Cl.Cl (stereo not given in full)
IC50 (A498): 0.04 mg/L
IC50 (EVSA-T): 0.011 mg/L
IC50 (NCI-H226): 0.041 mg/L
IC50 (IGROV-1): 0.019 mg/L
IC50 (M19-MEL): 0.045 mg/L
IC50 (MCF7): 0.016 mg/L
IC50 (WiDr): 0.013 mg/L

CC(=O)O[C@H]1C(=O)[C@@]2(C)[C@H]([C@H](OC(=O)c3ccccc3)[C@]3(O)CC(OC(=O)[C@H](OC(=O)OCc4ccc(NC(=O)[C@H](CCCCN)NC(=O)[C@H](CC(C)C)NC(=O)[C@H](N)C(C)C)cc4)C(NC(=O)c4ccccc4)c4ccccc4)C(C)=C1C3(C)C)[C@]1(OC(C)=O)CO[C@@H]1C[C@@H]2O.Cl.Cl (stereo not given in full)
IC50 (A498): > 0.06 mg/L
IC50 (EVSA-T): 0.0093 mg/L
IC50 (NCI-H226): 0.016 mg/L
IC50 (IGROV-1): 0.027 mg/L
IC50 (M19-MEL): 0.02 mg/L
IC50 (MCF7): 0.0092 mg/L
IC50 (WiDr): 0.011 mg/L

CC(=O)O[C@H]1C(=O)[C@@]2(C)[C@H]([C@H](OC(=O)c3ccccc3)[C@]3(O)CC(OC(=O)[C@H](OC(=O)N(C)CCN(C)C(=O)[C@H](CCCCN)NC(=O)[C@H](Cc4ccccc4)NC(=O)[C@@H](C)N)C(NC(=O)c4ccccc4)c4ccccc4)C(C)=C1C3(C)C)[C@]1(OC(C)=O)CO[C@@H]1C[C@@H]2O.Cl.Cl (stereo not given in full)
IC50 (A498): 0.038 mg/L
IC50 (EVSA-T): 0.0072 mg/L
IC50 (NCI-H226): 0.021 mg/L
IC50 (IGROV-1): 0.011 mg/L
IC50 (M19-MEL): 0.017 mg/L
IC50 (MCF7): 0.0066 mg/L
IC50 (WiDr): 0.01 mg/L
